In ChEMBL document CHEMBL4513216, “Probing the Open Global Health Chemical Diversity Library for Multistage-Active Starting Points for Next-Generation Antimalarials” (ACS Infect Dis, 2020):

Assay: Toxicity liver stage against HepG2, at 10uM
Format: cell-based
Design: test concentration 10 uM, cell line HepG2-A16-CD81EGFP
Details: human, HepG2-A16-CD81EGFP cells; read-out: INHIBITION
Outline: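 Uninfected HepG2-A16-CD81EGFP cells, 3 × 10^3 per well, 1536-well, plated on prespotted compound at 10 μM final, parasite-free screening media added to match infected plates; puromycin 10 μM positive, DMSO 0.5% negative; run in parallel with 48 h PbLuc assay at 37 °C, 5% CO2; viability by CellTiter-Glo luminescence, normalized to controls.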

Going from `CC(=O)NC(=O)C1(CCCc2ccncc2)CCN1` (stereo not given) to `CC(=O)N1CC[C@H]2OCC[C@@]2(C(=O)NCCc2ccccn2)C1`, the cytotoxicity at 10 µM rises from -24.5% to 6%.

Compared with `CCOc1ncccc1CNC(=O)CN1CCCCCC1=O`, `Cc1ccc(CNC(=O)CN2CCCC(Cn3cncn3)C2)cc1` (stereo not given) is lower in cytotoxicity at 10 µM: 2.92% for the first, -11.5% for the second.

First: c1cc(CN2CCC[C@@H](Cn3nnc(-c4cnccn4)n3)C2)ccn1
Second: Cn1cc(CN2CC[C@H](O)[C@@H]2Cc2ccncc2)cn1
The cytotoxicity at 10 µM of the first is lower: -0.45% for the first, 3.6% for the second.

Compared with `CN(C)C(=O)N1CCC(c2nc3ccc(N4CCCC4)cn3n2)CC1`, `Cn1cnc2c(N3CCCC3)nc(C3CCN(CC4CC4)CC3)cc21` is lower in cytotoxicity at 10 µM: 3.16% for the first, -5.26% for the second.

First: CCc1nc(C2CCCN2C(=O)Cc2cccs2)no1 (stereo not given)
Second: CCc1nc(C2CCCN2C(=O)CCCn2cccn2)no1 (stereo not given)
The cytotoxicity at 10 µM of the first is higher: -7.85% for the first, -13.1% for the second.

Going from `CNc1[nH]nc(N)c1C(=O)Nc1ccc(OC)cc1` to `O=C(NCc1ccccn1)Nc1ccc2[nH]nnc2c1`, the cytotoxicity at 10 µM falls from 14.8% to 6.77%.

Compared with `COc1ccc(C)c2c1N(C(=O)c1cnc3onc(C)c3c1)CCC2`, `Cc1cc(-c2cnc(N3CCOCC3)nc2-c2ccc(C)s2)on1` is lower in cytotoxicity at 10 µM: -1.67% for the first, -5.72% for the second.

Compared with `O=C(Cc1c[nH]c2ccccc12)N1CCC(Nc2cccnn2)CC1`, `CNc1ccnc(N2CCCC(C(=O)c3ccccn3)C2)n1` (stereo not given) is lower in cytotoxicity at 10 µM: -5.08% for the first, -12.1% for the second.

Compared with `CN(Cc1cnn(C)c1)C(=O)NC1CCC(O)CC1` (stereo not given), `CC(C)c1cnc(CN(C)C2CCN(CCc3cnn(C)c3)C2)o1` (stereo not given) is higher in cytotoxicity at 10 µM: -14.7% for the first, -7.12% for the second.

Going from `CS(=O)(=O)c1cncnc1C1CCCN(C(=O)Nc2ccccc2F)C1` (stereo not given) to `O=C(CCOc1ccccc1F)N1CCCC(n2cncn2)C1` (stereo not given), the cytotoxicity at 10 µM falls from -0.675% to -1.22%.

Compared with `O=C(NC1CC1)N1CC[C@H]2[C@H]1CCN2c1nncs1`, `O=C(NC1CCN(C2CC2)CC1)c1cc(Cl)ccc1-n1cnnn1` is higher in cytotoxicity at 10 µM: -4.94% for the first, 3.43% for the second.

Going from `c1cc(OCc2ccc3c(c2)OCO3)ccc1CNC1CC1` to `Cc1ccc(CN2CCOCC2)cc1NCc1ccsc1`, the cytotoxicity at 10 µM falls from 4.7% to -8.84%.

Going from `CCn1c(C(=O)N2CCN(C(=O)COC)CC2)cc2ccccc21` to `COCCn1cc(-c2cc(C(=O)N3CCCC3)c3ccccn23)nc1C`, the cytotoxicity at 10 µM rises from -6.59% to 8.61%.

Compared with `Cn1nnnc1SCCC(=O)NCC1Cc2ccccc2O1` (stereo not given), `CCc1nc(C2CCCN2Cc2cc(C)nc3ccccc23)no1` (stereo not given) is higher in cytotoxicity at 10 µM: 9.35% for the first, 86% for the second.

First: CC1CN=C(N2CCN(C(=O)Nc3nc(-c4ccccc4)ns3)CC2)S1 (stereo not given)
Second: Cc1nnc(N2CCN(C(=O)NC3CC3)CC2)c(C(N)=O)c1C
The cytotoxicity at 10 µM of the first is higher: 10.6% for the first, 4.34% for the second.

Going from `COCCN1Cc2ccccc2C2(CCN(C(=O)c3ccno3)CC2)C1` to `COCCn1cnc(-c2nc(C(=O)N3CCOCC3)c3ccccn23)c1`, the cytotoxicity at 10 µM falls from 5.58% to -10.3%.

First: Cc1cnn(C2(C(=O)O)CCN(c3ccncc3F)CC2)c1
Second: O=C1CC(c2ccncc2)C2(CCN(C(=O)c3cccs3)CC2)N1 (stereo not given)
The cytotoxicity at 10 µM of the first is higher: -1.94% for the first, -71.1% for the second.

Compared with `CCO[C@H]1CCN(S(=O)(=O)c2cn(C)cn2)[C@H]1Cc1ccccc1`, `COc1cccc(Cn2cc(C3=CCN(CC(=O)N(C)C)CC3)cn2)c1` is lower in cytotoxicity at 10 µM: 7.95% for the first, -13.1% for the second.

First: CC(C)(C)NC(=O)CN1CCCNCC1
Second: CC(=O)N1CCC(NC(=O)c2ccc3c(c2O)OC(C)(C)C3)CC1
The cytotoxicity at 10 µM of the first is lower: -145% for the first, 0.519% for the second.

Compared with `O=C1CC2(CCCCN2C(=O)c2ccsc2)CN1CC1CC1` (stereo not given), `O=C1NCc2ccccc2CC12CCCN(Cc1ccsc1)C2` (stereo not given) is higher in cytotoxicity at 10 µM: 2.84% for the first, 11% for the second.

First: CCc1cnc(N2C[C@@H]3[C@@H](C(=O)NCC(C)C)CCS(=O)(=O)[C@@H]3C2)nc1
Second: Cc1csc(NC(=O)c2cnc(C3CCCN(C)C3)cn2)n1 (stereo not given)
The cytotoxicity at 10 µM of the first is lower: -135% for the first, -21.3% for the second.

Going from `Cc1ccc(C)c(-n2cc(CN3CCOCC3)c(-c3ccccc3)n2)c1` to `CC(NC(=O)Nc1ccccc1CN1CCOCC1)c1nnc(N)s1` (stereo not given), the cytotoxicity at 10 µM falls from 13.1% to 4.84%.

First: Cc1cc(NC2CCc3ncnn3C2)n2ncnc2n1 (stereo not given)
Second: CCOc1ccc(NC(=O)NC2CCc3[nH]ncc3C2)cn1 (stereo not given)
The cytotoxicity at 10 µM of the first is lower: -18.4% for the first, 3.95% for the second.

First: COc1ccccc1CNC(C)c1cnc2cc(C)nn2c1C (stereo not given)
Second: CN(C)C(Cn1ccnc1-c1nccn1C)c1ccccc1Cl (stereo not given)
The cytotoxicity at 10 µM of the first is higher: 8.32% for the first, -0.0184% for the second.

Compared with `O=C1O[C@@H]2CN(Cc3ccccn3)C[C@@H]2N1CCCc1ccc(F)cc1`, `O=C(O)CCc1nc2nccc(-c3ccc(F)cc3)n2n1` is lower in cytotoxicity at 10 µM: -0.687% for the first, -9.24% for the second.

First: O=C1N[C@@H]2CCN(C(=O)N3CCOCC3)[C@@H]2C(=O)N1Cc1ccccc1
Second: O=C1CC(c2ccccc2C(F)(F)F)c2sc(N3CCOCC3)nc2N1 (stereo not given)
The cytotoxicity at 10 µM of the first is lower: -3.36% for the first, 9.18% for the second.

Compared with `N#CC1(NC(=O)c2ccc(-c3nc(C4CC4)n[nH]3)cc2)CCSC1` (stereo not given), `CC(=O)N1CCC(c2cc(C(F)(F)F)nc3nccn23)CC1` is lower in cytotoxicity at 10 µM: 4.39% for the first, -2.11% for the second.

Compared with `COC[C@]1(O)CCN(c2cc(N3CCOCC3)ncn2)CC1(C)C`, `O=C(c1ncccc1O)N1CCc2c(ncnc2N2CCOCC2)C1` is lower in cytotoxicity at 10 µM: -3.81% for the first, -3.99% for the second.

First: CC(=O)c1cn(CC(=O)N2CCC(O)(CO)CC2)c2ccccc12
Second: Cc1ccc(=O)n(CC2(O)CCN(Cc3cccs3)CC2)n1
The cytotoxicity at 10 µM of the first is higher: 1.13% for the first, -5.72% for the second.

Compared with `CN1CCOC(CNCc2cccc(OC(F)(F)F)c2)C1` (stereo not given), `COc1cccc(-c2nc(CNC(C)Cn3cccn3)cs2)c1` (stereo not given) is higher in cytotoxicity at 10 µM: -12% for the first, -6.31% for the second.

Compared with `O=C(CCCn1cncn1)N1CCCCC1c1nccs1` (stereo not given), `O=C(c1cnccn1)N1CCN2C[C@H](Oc3cccnc3)C[C@H]2C1` is lower in cytotoxicity at 10 µM: 8.6% for the first, 4.62% for the second.

Going from `CC1(C)O[C@@](C)([C@H]2CC3(CCN(c4ncccn4)CC3)CO2)CC[C@@H]1O` to `CC1(c2ncc(CN3CCSCC3)cn2)CCCCO1` (stereo not given), the cytotoxicity at 10 µM falls from 4.98% to 2.12%.

Going from `CNC(=O)CNC(=O)Nc1cc(-c2ccccc2)ns1` to `CCN(CCCNC(=O)c1cc2cccc(F)c2o1)S(C)(=O)=O`, the cytotoxicity at 10 µM falls from 22% to 4.35%.

First: Fc1ccc(CNCCn2cccn2)c(Cl)c1
Second: O=C(Nc1ccc(-n2cccn2)cc1)N1CCOCC(O)C1 (stereo not given)
The cytotoxicity at 10 µM of the first is higher: -1.26% for the first, -46.8% for the second.

Going from `CC(=O)N1C[C@H]2CC[C@@H](C1)N(C(=O)CCc1n[nH]c3c1CCCC3)C2` to `CC(=O)N(Cc1noc(C2CC2)n1)C1CCN(CC2CCOCC2)C1` (stereo not given), the cytotoxicity at 10 µM falls from 10.3% to 1.29%.

Compared with `CNC(=O)[C@@H]1C[C@H]2CN(Cc3c(C)noc3C)C[C@H]2N1C(C)C`, `Cc1cc(CN2C[C@@H]3CCCO[C@@H]3[C@H](N(C)C(C)C)C2)no1` is higher in cytotoxicity at 10 µM: -107% for the first, 2.44% for the second.

First: CNc1nc2c(s1)C(c1cc(Cl)ccc1F)CC(=O)N2 (stereo not given)
Second: Cc1ccsc1CN(CCN(C)C)C(=O)C1=NNC(=O)CC1
The cytotoxicity at 10 µM of the first is higher: 10.3% for the first, -13.4% for the second.

Going from `CCn1ccc(-c2cc(C(=O)O)n3nc(C(F)(F)F)c(Br)c3n2)n1` to `CCS(=O)(=O)Nc1ccc2c(c1)OCC(C)(C)C(=O)N2C`, the cytotoxicity at 10 µM falls from -1.47% to -17.2%.

First: Cc1ccc(CN2CCOC3(CCN(C(=O)C4CCOC4)CC3)C2)cc1 (stereo not given)
Second: Cc1ncc(C(=O)N2CCCC2(C)C(=O)N2CCOCC2)c(C)n1 (stereo not given)
The cytotoxicity at 10 µM of the first is higher: 0.933% for the first, -0.681% for the second.

Going from `O=S(=O)(Nc1ccc2c(c1)OCCO2)N1CCCCC1` to `CC(C)c1n[nH]c(C2CN(Cc3nnc(C4CC4)n3C)CCO2)n1` (stereo not given), the cytotoxicity at 10 µM falls from 3.96% to -10.3%.
